Data reported in ChEMBL document CHEMBL3352121, “Modulation of Activity Profiles for Largazole-Based HDAC Inhibitors through Alteration of Prodrug Properties” (ACS Med Chem Lett, 2014).
The source made the active and inactive calls. The rule behind the calls is not given here.

Legend:
HCT-116 [1] = experiment: In vivo inhibition of HDAC in tumor of human HCT116 cells xenografted nu/nu mouse assessed as increase in histone hyperacetylation at 50 mg/kg, ip after 4 to 24 hrs by immunoblotting method; type: functional, organism-based; set-up: dose 50 mg/kg
Procedure, shortened: (§1)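 HCT116 xenograft mice were dosed intraperitoneally at 10 or 50 mg/kg. Tumors were excised after 4, 12 and 24 h, n = 2. Histone hyperacetylation in tumor tissue was assessed by immunoblotting.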

[2] = Drug metabolism in tumor of human HCT116 cells xenografted nu/nu mouse assessed largazole thiol formation at 50 mg/kg, po by HPLC-MS method; details: in vivo
HCT-116 [3] = experiment: In vivo inhibition of HDAC in tumor of human HCT116 cells xenografted nu/nu mouse assessed as increase in histone hyperacetylation at 50 mg/kg, ip after 4 hrs by immunoblotting method; type: functional, organism-based; set-up: dose 50 mg/kg; procedure, shortened: as §1
HCT-116 [4] = experiment: In vivo inhibition of HDAC in tumor of human HCT116 cells xenografted nu/nu mouse assessed as increase in histone hyperacetylation at 50 mg/kg, po after 4 to 12 hrs by immunoblotting method; type: functional, organism-based; set-up: dose 50 mg/kg
Procedure, shortened: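 Mice bearing HCT116 xenografts were dosed intraperitoneally at 10 or 50 mg/kg, or orally at 50 mg/kg. Tumors were excised at 4, 12 and 24 h. Histone hyperacetylation in the tumors was assessed by immunoblot, n = 2.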

Serum = experiment: Drug metabolism in mouse serum assessed as largazole thiol formation after 0.25 to 1440 mins by HPLC-MS method; type: ADME, cell-free
HCT-116 [5] = experiment: In vivo inhibition of HDAC in tumor of human HCT116 cells xenografted nu/nu mouse assessed as increase in histone hyperacetylation at 10 mg/kg, ip after 4 to 24 hrs by immunoblotting method; type: functional, organism-based; set-up: dose 10 mg/kg; procedure, shortened: as §1
[6] = Drug metabolism in tumor of human HCT116 cells xenografted nu/nu mouse assessed as time for maximum largazole thiol level at 10 mg/kg, ip by HPLC-MS method; type: ADME, organism-based, Neoplasm, HCT-116; set-up: dose 10 mg/kg, route intraperitoneal; details: in vivo
[7] = Drug metabolism in tumor of human HCT116 cells xenografted nu/nu mouse assessed as time for maximum largazole thiol level at 50 mg/kg, ip by HPLC-MS method; type: ADME, organism-based, Neoplasm, HCT-116; set-up: dose 50 mg/kg, route intraperitoneal; details: in vivo
[8] = Drug metabolism in human HCT116 cells protein lysate solution assessed as largazole thiol formation at 25 ug/mL after 30 mins by HPLC-MS method; type: ADME, cell-based; details: hct-116, 0.5 h
[9] = target: Histone deacetylase (Homo sapiens) (UniProt Q13547+O15379+Q9UBN7+Q92769+Q9UQL6+Q8WUI4+Q9BY41+Q96DB2+P56524+Q9UKV0+Q969S8); experiment: Inhibition of HDAC in human HCT116 cells assessed as increase in histone H3 (Lys9/14) hyperacetylation after 8 to 24 hrs by immunoblotting method; type: cell-based; details: HCT-116
Procedure, shortened: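 HCT116 cells were treated across a dose range. Cellular HDAC inhibition was read as histone H3 (Lys9/14) hyperacetylation by immunoblot at 8 and 24 h post-treatment.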

CCCCCCCC(=O)SCC/C=C/[C@@H]1CC(=O)NCc2nc(cs2)C2=N[C@@](C)(CS2)C(=O)N[C@@H](C(C)C)C(=O)O1 [LARGAZOLE]
inhibition (HCT-116 [1]): Active
Drug metabolism [2]: metabolite_detected
inhibition (HCT-116 [3]): Active
inhibition (HCT-116 [4]): Active
Drug metabolism (Serum): metabolite_detected
inhibition (HCT-116 [5]): Active
Tmax [6]: 4 h
Tmax [7]: 4 h
Drug metabolism [8]: metabolite_detected
inhibition [9]: Dose-dependent effect
